One data set has as its target Histamine H3 receptor (Homo sapiens, UniProt Q9Y5N1). Briefly: Displacement of [3H]alpha methyl histamine from human cloned histamine H3 receptor.
In another data set the target is Histamine H2 receptor (Homo sapiens, UniProt P25021). Put plainly: Displacement of [3H]tiotidine from human cloned histamine H2 receptor.
Data set [1] addresses 5-hydroxytryptamine receptor 2A (Homo sapiens, UniProt P28223). Put plainly: Displacement of [3H]ketanserin from human cloned 5HT2A receptor.
Another data set deals with Cannabinoid receptor 2 (Homo sapiens, UniProt P34972). Put plainly: Binding affinity to human CB2 receptor by [35S]GTPgammaS binding assay. Type of data set: functional. In short, it runs like this: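 Recombinant human CB2 membranes (7 µg/well) in buffer with 100 mM NaCl, 5 mM MgCl2, 1 mM EDTA, 50 mM HEPES, 10 µM GDP, 100 µM DTT, 0.01% BSA. Incubation 45 min at 30 °C, then filtration and scintillation counting. Nonspecific binding with 20 µM GTPγS. IC50 converted to Ki by Cheng-Prusoff; triplicates.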

The target in another data set is Cannabinoid receptor 1 (Homo sapiens, UniProt P21554). Put plainly: Binding affinity to human CB1 receptor by [35S]GTPgammaS binding assay. The format is functional.
Data set [2] concerns Pons. Put plainly: Biodistribution in cynomolgus monkey brain pons assessed as standardized uptake value at 78 GBq/umol, iv after 90 mins. The format is ADME, organism-based, Macaca fascicularis. As to conditions: in vivo, 1.5 h. In short, it runs like this:
(§1)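 Anesthetized cynomolgus monkeys (3.4, 4.8 kg; ketamine/xylazine i.m., head in stereotactic frame). [11C] radioligand given as i.v. bolus over about 5 s: 56–100 MBq, 0.33–0.81 µg carrier. Brain scanned on ECAT EXACT HR for 93 min. Regions defined on a monkey brain atlas. Decay-corrected activity expressed as %SUV (% injected activity per g tissue × body weight).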

In data set [3] the test system is Brain. Briefly: Biodistribution in 1 mg/kg, iv N-(4-fluorobenzyl)-4-(3-(piperidin-1-yl)-1H-indol-1-ylsulfonyl)benzamide pretreated cynomolgus monkey brain assessed as standardized uptake value at […], iv after 90 mins. Details: dose 1 mg/kg, route intravenous. Conditions: in vivo, 1.5 h. Type of data set: ADME, organism-based, Macaca fascicularis.
The subject of data set [4] is Pons. Briefly: Biodistribution in cynomolgus monkey brain pons assessed as standardized uptake value at 78 GBq/umol, iv after 24 mins. Type of data set: ADME, organism-based, Macaca fascicularis. Conditions: in vivo, 0.4 h. In short, it runs like this: as §1
Data set [5] in a line: Biodistribution in cynomolgus monkey brain striatum assessed as standardized uptake value at 78 GBq/umol, iv after 90 mins. As to conditions: in vivo, 1.5 h. The format is ADME, organism-based, Macaca fascicularis. The method, boiled down: as §1
Data set [6] can be described thus: Biodistribution in cynomolgus monkey brain striatum assessed as standardized uptake value at 78 GBq/umol, iv after 30 mins. The format is ADME, organism-based, Macaca fascicularis. Conditions: in vivo, 0.5 h. The method, boiled down:
as §1

For data set [7], the system named is Brain. Put plainly: Biodistribution in 1 mg/kg, iv N-(4-fluorobenzyl)-4-(3-(piperidin-1-yl)-1H-indol-1-ylsulfonyl)benzamide pretreated cynomolgus monkey brain assessed as standardized uptake value at […], iv after 15 mins. The format is ADME, organism-based, Macaca fascicularis. On the set-up: dose 1 mg/kg, route intravenous. As to conditions: in vivo, 0.25 h.

The nature of data set [8]: Biodistribution in cynomolgus monkey brain striatum assessed as standardized uptake value at 65 GBq/umol, iv after 48 mins. The format is ADME, organism-based, Macaca fascicularis. As to conditions: in vivo, 0.8 h. The method, boiled down:
as §1

The test system of data set [9] is Pons. Put plainly: Biodistribution in cynomolgus monkey brain pons assessed as standardized uptake value at 65 GBq/umol, iv after 24 mins. The format is ADME, organism-based, Macaca fascicularis. Conditions: in vivo, 0.4 h. The method, boiled down:
as §1

The nature of data set [10]: Biodistribution in cynomolgus monkey plasma assessed as unchanged drug level at 65 GBq/umol, iv after 45 mins. Type of data set: ADME, organism-based, Macaca fascicularis. Conditions: read-out: Activity. The method, boiled down:
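Venous blood (1 mL) taken 5, 15, 30 and 45 min after i.v. radioligand in anesthetized monkey. Plasma (0.5 mL) mixed with MeCN containing carrier standard and centrifuged at 2000 × g for 1 min. Supernatant counted, then analyzed by reverse-phase radio-HPLC with a MeCN/0.01 M H3PO4 gradient. Parent expressed as % of plasma radioactivity.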

A short description of data set [11]: Biodistribution in cynomolgus monkey brain striatum assessed as standardized uptake value at 56 GBq/umol, iv after 90 mins. The format is ADME, organism-based, Macaca fascicularis. As to conditions: in vivo, 1.5 h. The method, boiled down:
as §1

A short description of data set [12]: Biodistribution in cynomolgus monkey brain striatum assessed as standardized uptake value at 56 GBq/umol, iv after 1.5 mins. Type of data set: ADME, organism-based, Macaca fascicularis. As to conditions: in vivo, 0.025 h. The method, boiled down: as §1

Cannabinoid receptor 1, sequence (P21554 whole entry): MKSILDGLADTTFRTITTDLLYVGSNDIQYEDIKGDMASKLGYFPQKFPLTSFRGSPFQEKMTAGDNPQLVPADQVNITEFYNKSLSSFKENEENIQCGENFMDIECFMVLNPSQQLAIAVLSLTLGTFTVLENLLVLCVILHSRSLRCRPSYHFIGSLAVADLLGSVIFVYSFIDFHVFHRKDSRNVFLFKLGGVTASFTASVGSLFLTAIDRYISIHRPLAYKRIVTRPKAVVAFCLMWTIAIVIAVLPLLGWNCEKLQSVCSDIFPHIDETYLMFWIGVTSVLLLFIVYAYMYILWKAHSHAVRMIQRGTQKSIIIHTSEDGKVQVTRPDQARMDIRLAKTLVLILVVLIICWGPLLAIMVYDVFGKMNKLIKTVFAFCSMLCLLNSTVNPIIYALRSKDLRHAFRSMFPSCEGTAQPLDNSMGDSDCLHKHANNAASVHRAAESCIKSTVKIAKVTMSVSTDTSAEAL
Cannabinoid receptor 2, sequence (P34972 whole entry): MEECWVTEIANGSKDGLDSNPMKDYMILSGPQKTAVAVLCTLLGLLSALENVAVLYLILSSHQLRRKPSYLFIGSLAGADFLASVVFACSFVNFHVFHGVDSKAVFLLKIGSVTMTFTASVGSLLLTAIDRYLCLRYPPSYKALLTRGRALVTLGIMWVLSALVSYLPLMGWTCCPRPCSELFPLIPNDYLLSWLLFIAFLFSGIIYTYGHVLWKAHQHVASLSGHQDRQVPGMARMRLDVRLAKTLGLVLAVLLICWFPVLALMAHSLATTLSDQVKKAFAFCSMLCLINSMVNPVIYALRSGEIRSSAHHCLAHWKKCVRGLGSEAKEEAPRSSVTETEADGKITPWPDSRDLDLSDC
Histamine H3 receptor, sequence (Q9Y5N1 whole entry): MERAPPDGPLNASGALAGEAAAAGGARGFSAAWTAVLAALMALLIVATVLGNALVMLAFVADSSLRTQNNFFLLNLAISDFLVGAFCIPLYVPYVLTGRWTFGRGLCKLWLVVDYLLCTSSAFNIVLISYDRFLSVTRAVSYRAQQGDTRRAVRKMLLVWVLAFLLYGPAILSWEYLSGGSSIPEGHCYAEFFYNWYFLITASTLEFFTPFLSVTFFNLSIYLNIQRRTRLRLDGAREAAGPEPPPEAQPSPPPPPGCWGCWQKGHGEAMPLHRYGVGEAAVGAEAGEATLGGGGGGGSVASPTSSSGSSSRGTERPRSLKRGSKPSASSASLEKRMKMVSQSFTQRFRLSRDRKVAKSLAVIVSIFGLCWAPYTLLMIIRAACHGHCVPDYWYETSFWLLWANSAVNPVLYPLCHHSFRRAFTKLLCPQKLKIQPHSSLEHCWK
5-hydroxytryptamine receptor 2A, sequence (P28223 whole entry): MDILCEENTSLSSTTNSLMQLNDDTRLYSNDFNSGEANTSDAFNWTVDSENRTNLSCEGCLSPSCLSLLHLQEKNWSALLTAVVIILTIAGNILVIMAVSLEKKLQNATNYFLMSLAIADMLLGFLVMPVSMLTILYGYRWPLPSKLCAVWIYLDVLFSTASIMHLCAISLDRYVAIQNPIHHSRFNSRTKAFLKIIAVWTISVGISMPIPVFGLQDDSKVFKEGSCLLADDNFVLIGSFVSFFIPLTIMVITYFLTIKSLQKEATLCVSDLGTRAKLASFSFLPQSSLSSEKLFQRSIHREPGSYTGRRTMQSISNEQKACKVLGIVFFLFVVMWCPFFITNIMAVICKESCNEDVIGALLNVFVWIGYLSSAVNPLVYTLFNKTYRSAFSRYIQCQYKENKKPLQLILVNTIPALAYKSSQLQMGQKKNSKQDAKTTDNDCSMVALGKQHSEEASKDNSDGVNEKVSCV
Histamine H2 receptor, sequence (P25021 whole entry): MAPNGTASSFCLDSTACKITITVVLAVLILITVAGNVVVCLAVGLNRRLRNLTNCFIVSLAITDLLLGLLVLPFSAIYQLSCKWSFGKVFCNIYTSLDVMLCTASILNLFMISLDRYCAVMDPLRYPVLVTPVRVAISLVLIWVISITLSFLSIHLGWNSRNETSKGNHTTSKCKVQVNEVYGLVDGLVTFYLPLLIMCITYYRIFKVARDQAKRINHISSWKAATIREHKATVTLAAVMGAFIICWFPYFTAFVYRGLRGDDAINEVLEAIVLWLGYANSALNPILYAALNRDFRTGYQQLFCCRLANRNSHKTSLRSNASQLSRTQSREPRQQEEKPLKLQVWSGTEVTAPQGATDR

On to `N#Cc1ccc(S(=O)(=O)/N=C(\N)N2C[C@H](c3ccccc3)C(c3ccc(Cl)cc3)=N2)cc1`, for which the Ki is over 10 µM on Histamine H3 receptor; over 10 µM on Histamine H2 receptor; over 7.71 µM in data set [1]; over 5 µM on Cannabinoid receptor 2; 0.0005 µM at Cannabinoid receptor 1. In addition, the results for the 50% inhibitory concentration (IC50) at Cannabinoid receptor 2 and at Cannabinoid receptor 1 were over 33 µM and 0.0028 µM, respectively.
`N#[11C]c1ccc(S(=O)(=O)/N=C(\N)N2CC(c3ccccc3)C(c3ccc(Cl)cc3)=N2)cc1` (racemic): the Drug uptake in the data set on Pons [2] was found to be 124%; with Brain [3] it was 85%; with Pons [4], 150%; in data set [5] it was 180%; in data set [6], 220%; in the data set on Brain [7] it was 175%.
With `N/C(=N\S(=O)(=O)c1ccc(I)cc1)N1C[C@@H](c2ccccc2)C(c2ccc(Cl)cc2)=N1`, on Cannabinoid receptor 2, the IC50 was over 33 µM and the inhibition constant Ki is over 5 µM. On Cannabinoid receptor 1, this compound displayed an IC50 of 0.104 µM and an inhibition constant (Ki) of 0.0174 µM.
On Cannabinoid receptor 2, `N/C(=N\S(=O)(=O)c1ccc(I)cc1)N1C[C@H](c2ccccc2)C(c2ccc(Cl)cc2)=N1` yielded a concentration for half-maximal inhibition (IC50) of over 33 µM and a Ki of over 5 µM. Further, at Cannabinoid receptor 1, the IC50 stood at 0.0019 µM and the Ki was 0.0003 µM.
As to `N#[11C]c1ccc(S(=O)(=O)/N=C(\N)N2C[C@H](c3ccccc3)C(c3ccc(Cl)cc3)=N2)cc1`, the Drug uptake was determined as 200% in data set [8] and 125% in the data set with Pons [9]. Besides, the remaining at 0.75 h in data set [10] worked out at 50%.
With `N#[11C]c1ccc(S(=O)(=O)/N=C(\N)N2C[C@@H](c3ccccc3)C(c3ccc(Cl)cc3)=N2)cc1`, the Drug uptake in [11] came out at 95%; in data set [12], 280%.
For `N#Cc1ccc(S(=O)(=O)/N=C(\N)N2C[C@@H](c3ccccc3)C(c3ccc(Cl)cc3)=N2)cc1`, the results for the half-maximal inhibitory concentration (IC50) at Cannabinoid receptor 2 and at Cannabinoid receptor 1 were over 33 µM and 0.1 µM, respectively. In addition, the Ki at Cannabinoid receptor 2 is over 5 µM; at Cannabinoid receptor 1, 0.0169 µM.

These data come from ChEMBL document CHEMBL1140076, “Discovery and labeling of high-affinity 3,4-diarylpyrazolines as candidate radioligands for in vivo imaging of cannabinoid subtype-1 (CB1) receptors” (J Med Chem, 2008).
